Laboratory results as given in ChEMBL document CHEMBL1156767, “Indol-3-ylcycloalkyl ketones: effects of N1 substituted indole side chain variations on CB(2) cannabinoid receptor activity” (J Med Chem, 2010).

Tests used:
[1] = biological target: T1, Cannabinoid receptor 1 (Homo sapiens, UniProt P21554); assay: Agonist activity at human recombinant CB1 receptor expressed in CHO cells assessed as inhibition of forskolin-induced cAMP production; assay type: functional, cell-based
[2] = organism: Homo sapiens; assay: Selectivity ratio of Ki for human recombinant CB1 receptor to Ki for human recombinant CB2 receptor
Summary of the method: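 Membranes were from HEK cells stably expressing human CB2 and CHO cells stably expressing human CB1. Competition was run against 0.5 nM [3H]CP-55,940 in 50 mM Tris-HCl pH 7.4, 2.5 mM EDTA, 5 mM MgCl2, 0.05% fatty-acid-free BSA, for 90 min at 30 °C, then filtered. Nonspecific binding was set with 10 μM unlabeled CP-55,940. Ki came from one-site fits. Mean ± SEM, ≥3 experiments in duplicate.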

[3] = biological target: T2, Cannabinoid receptor 2 (Homo sapiens, UniProt P34972); assay: Agonist activity at human recombinant CB2 receptor expressed in HEK293 cells assessed as inhibition of forskolin-induced cAMP production; assay type: functional, cell-based
T2 sequence (P34972 whole entry): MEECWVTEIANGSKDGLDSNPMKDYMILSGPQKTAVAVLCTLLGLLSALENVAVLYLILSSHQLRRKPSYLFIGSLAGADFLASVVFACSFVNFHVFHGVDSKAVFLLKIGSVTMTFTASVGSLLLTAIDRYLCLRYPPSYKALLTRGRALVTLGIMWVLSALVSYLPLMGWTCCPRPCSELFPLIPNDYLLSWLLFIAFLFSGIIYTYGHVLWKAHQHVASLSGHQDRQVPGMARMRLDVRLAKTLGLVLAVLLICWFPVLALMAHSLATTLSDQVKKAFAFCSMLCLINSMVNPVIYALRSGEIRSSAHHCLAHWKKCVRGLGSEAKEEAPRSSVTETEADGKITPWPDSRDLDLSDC

[4] = biological target: T2, Cannabinoid receptor 2; assay: Agonist activity at human recombinant CB2 receptor expressed in HEK293 cells coexpressing Galphaq/o5 assessed as calcium mobilization by FLIPR assay relative to CP-55940; assay type: functional, cell-based
Summary of the method: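 HEK cells stably coexpressing human CB2 and chimeric Gαq/o5 were seeded at 75 000 cells/well the day before and loaded with no-wash calcium dye. […] Mean ± SEM, ≥3 experiments in duplicate.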

[5] = biological target: T1, Cannabinoid receptor 1; assay: Displacement of [3H]CP-55940 from human recombinant CB1 receptor expressed in CHO cells; assay type: cell-based
[6] = biological target: T2, Cannabinoid receptor 2; assay: Agonist activity at human recombinant CB2 receptor expressed in HEK293 cells coexpressing Galphaq/o5 assessed as calcium mobilization by FLIPR assay; assay type: functional, cell-based
Summary of the method: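 HEK cells stably coexpressing human CB2 and chimeric Gαq/o5 were seeded at 75 000 cells/well the day before and loaded with no-wash calcium dye. Mean ± SEM, ≥3 experiments in duplicate.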

[7] = biological target: T3, Cannabinoid receptor 2 (Rattus norvegicus, UniProt Q9QZN9); assay: Agonist activity at rat CB2 receptor assessed as inhibition of forskolin-induced cAMP production by cell based assay; assay type: functional
T3 sequence (Q9QZN9 whole entry): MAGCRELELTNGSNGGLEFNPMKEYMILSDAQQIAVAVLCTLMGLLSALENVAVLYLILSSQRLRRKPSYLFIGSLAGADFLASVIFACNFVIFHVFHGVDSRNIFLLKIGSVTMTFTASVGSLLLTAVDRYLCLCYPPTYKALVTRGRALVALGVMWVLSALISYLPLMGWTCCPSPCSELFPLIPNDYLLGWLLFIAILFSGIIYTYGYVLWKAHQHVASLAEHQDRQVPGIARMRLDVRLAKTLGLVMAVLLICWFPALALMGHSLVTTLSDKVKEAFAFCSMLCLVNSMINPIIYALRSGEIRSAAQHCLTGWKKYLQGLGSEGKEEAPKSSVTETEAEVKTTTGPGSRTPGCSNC

[8] = biological target: T4, Cannabinoid receptor 2 (Rattus norvegicus) (UniProt Q9QZN9); assay: Agonist activity at rat CB2 receptor assessed as inhibition of forskolin-induced cAMP production by cell based assay relative to CP-55940; assay type: functional; parameters: concentration or dose not given beside the values
T4 sequence (whole entry): T3 sequence (Q9QZN9 whole entry)
Summary of the method: (§1)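 Cyclase assay on cell suspensions (HitHunter cAMP kit): varying test ligand concentrations or CP-55,940 positive control incubated 20 min at 37 °C with a fixed forskolin concentration (lower for rat CB2 than for human CB2 and rat CB1) in D-PBS with 0.01% BSA. Lysis buffer was then added and luminescence read. Response is given as percent of the CP-55,940 response.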

[9] = biological target: T2, Cannabinoid receptor 2; assay: Displacement of [3H]CP-55940 from human recombinant CB2 receptor expressed in HEK293 cells; assay type: cell-based; settings: read-out: Ki
[10] = biological target: T2, Cannabinoid receptor 2; assay: Agonist activity at human recombinant CB2 receptor expressed in HEK293 cells assessed as inhibition of forskolin-induced cAMP production relative to CP-55940; assay type: functional, cell-based; parameters: scale not given: the % may be the effect or the level left; summary of the method: as §1
[11] = biological target: Cannabinoid receptor 1 (Rattus norvegicus) (UniProt P20272); assay: Agonist activity at rat CB1 receptor assessed as inhibition of forskolin-induced cAMP production by cell based assay relative to CP-55940; assay type: functional; parameters: scale not given: the % may be the effect or the level left; summary of the method: as §1
Cannabinoid receptor 1 (Rattus norvegicus), sequence (P20272 whole entry): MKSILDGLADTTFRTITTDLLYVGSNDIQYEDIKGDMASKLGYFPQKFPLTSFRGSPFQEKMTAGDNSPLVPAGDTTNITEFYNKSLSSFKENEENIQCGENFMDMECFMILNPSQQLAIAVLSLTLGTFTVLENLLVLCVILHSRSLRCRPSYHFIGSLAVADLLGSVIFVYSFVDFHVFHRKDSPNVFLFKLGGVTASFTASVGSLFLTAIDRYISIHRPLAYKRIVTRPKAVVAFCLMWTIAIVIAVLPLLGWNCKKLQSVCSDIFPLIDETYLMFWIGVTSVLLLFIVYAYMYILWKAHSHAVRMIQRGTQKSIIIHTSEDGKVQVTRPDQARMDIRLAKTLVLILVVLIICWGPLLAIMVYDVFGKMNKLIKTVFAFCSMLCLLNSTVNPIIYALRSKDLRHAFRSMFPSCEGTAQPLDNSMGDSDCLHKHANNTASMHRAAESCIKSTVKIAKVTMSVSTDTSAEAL

[12] = biological target: Cannabinoid receptor 1 (Rattus norvegicus, UniProt P20272); assay: Agonist activity at rat CB1 receptor assessed as inhibition of forskolin-induced cAMP production by cell based assay; assay type: functional
Cannabinoid receptor 1 (Rattus norvegicus, UniProt P20272), sequence (P20272 whole entry): as above

T1 sequence (P21554 whole entry): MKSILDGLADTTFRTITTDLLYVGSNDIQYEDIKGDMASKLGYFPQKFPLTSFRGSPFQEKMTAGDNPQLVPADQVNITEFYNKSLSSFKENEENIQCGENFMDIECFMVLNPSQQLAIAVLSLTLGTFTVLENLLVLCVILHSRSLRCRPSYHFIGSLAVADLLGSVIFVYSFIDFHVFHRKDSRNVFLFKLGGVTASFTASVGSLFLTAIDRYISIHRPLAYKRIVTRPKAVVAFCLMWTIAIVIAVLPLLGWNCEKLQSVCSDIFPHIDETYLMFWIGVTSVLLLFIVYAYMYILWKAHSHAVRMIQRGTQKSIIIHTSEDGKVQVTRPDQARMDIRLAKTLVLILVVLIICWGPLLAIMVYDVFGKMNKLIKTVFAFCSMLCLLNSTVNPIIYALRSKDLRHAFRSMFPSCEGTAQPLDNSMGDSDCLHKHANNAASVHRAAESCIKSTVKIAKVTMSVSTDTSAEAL

Row | SMILES | EC50 [1] | Ratio Ki [2] | EC50 [3] | Activity [4] | Ki ([5]; read-out: Ki) | EC50 [6] | EC50 [7] | Activity [8] | Ki [9] | Activity [10] | Activity [11] | Ki ([5]; read-out: pKi (converted)) | EC50 [12]
1 | CC1(C)C(C(=O)c2cn(CCN3CCOC3=O)c3ccccc23)C1(C)C | 3590 nM | 1940 | 0.97 nM | 81% | 350 nM | 2 nM | 0.07 nM | 99% | 0.18 nM | 114% |  |  | 
2 | CC1(C)C(C(=O)c2cn(CCCCO)c3ccccc23)C1(C)C | 1880 nM | > 2500 | 2.1 nM | 105% | > 5600 nM | 8 nM | 4.4 nM | 104% | 2.2 nM | 100% | 113% | > 5620 nM | 2080 nM
3 | CC1(C)C(C(=O)c2cn(CC3CCOCC3)c3ccccc23)C1(C)C |  |  | 2.7 nM |  |  |  | 0.17 nM | 93% |  | 103% | 91% |  | 
4 | Cc1c(C(=O)c2cccc3ccccc23)c2cccc3c2n1[C@H](CN1CCOCC1)CO3 |  |  |  |  |  |  |  | 46% |  |  | 108% |  | 
5 | CC1(C)C(C(=O)c2cn(CCCCCO)c3ccccc23)C1(C)C |  | 958 |  | 79% | 680 nM | 11 nM |  |  | 0.71 nM |  |  |  | 
6 | CC(=O)CCCCn1cc(C(=O)C2C(C)(C)C2(C)C)c2ccccc21 |  | 384 |  | 89% | 380 nM | 6 nM |  |  | 0.99 nM |  |  |  | 
7 | CC1(C)C(C(=O)c2cn(CCCO)c3ccccc23)C1(C)C |  | 1050 |  | 140% | 2200 nM | 27 nM |  |  | 2.1 nM |  |  |  | 
8 | O=C(c1cn(CC2CCOCC2)c2ccccc12)C12CC3CC(CC(C3)O1)C2 |  | 91 |  | 97% | 538 nM | 8 nM |  |  | 5.9 nM |  |  |  | 
9 | CC1(C)C(C(=O)c2cn(CCc3ccccn3)c3ccccc23)C1(C)C |  | 28 |  | 59% | 1900 nM | 542 nM |  |  | 68 nM |  |  |  | 
10 | CC1(C)C(C(=O)c2cn(CCc3cccs3)c3ccccc23)C1(C)C |  | 250 |  | 86% | 700 nM | 96 nM |  |  | 2.8 nM |  |  |  | 
11 | COC(=O)CCn1cc(C(=O)C2C(C)(C)C2(C)C)c2ccccc21 |  | 631 |  | 109% | 1830 nM | 17 nM |  |  | 2.9 nM |  |  |  | 
12 | CC1(C)C(C(=O)c2cn(CCN3CCOCC3)c3ccccc23)C1(C)C |  |  | 0.52 nM |  |  | 16 nM | 1.6 nM | 70% | 4.6 nM | 78% | 97% |  | 248 nM
13 | COCCCn1cc(C(=O)C2C(C)(C)C2(C)C)c2ccccc21 |  | 508 |  | 108% | 660 nM | 26 nM |  |  | 1.3 nM |  |  |  | 
14 | CC1(C)C(C(=O)c2cn(CCn3cccc3)c3ccccc23)C1(C)C |  | 172 |  | 97% | 310 nM | 54 nM |  |  | 1.8 nM |  |  |  | 
15 | CCCCCn1cc(C(=O)C2C(C)(C)C2(C)C)c2ccccc21 |  | 83 |  | 93% | 150 nM | 29 nM |  |  | 1.8 nM |  |  |  | 
16 | CN(C)CCn1cc(C(=O)C2C(C)(C)C2(C)C)c2ccccc21 |  | > 5260 |  | 105% | > 10000 nM | 35 nM |  |  | 1.9 nM |  |  |  | 
